Source: ChEMBL document CHEMBL4406804, “Discovery of a Potent Steroidal Glucocorticoid Receptor Antagonist with Enhanced Selectivity against the Progesterone and Androgen Receptors (OP-3633)” (J Med Chem, 2019)
Converted amounts (≈) assume the structure as drawn.

Legend:
[1] = Volume of distribution at steady state in mini-pig at 0.5 mg/kg, iv; assay type: ADME, organism-based, Sus scrofa domesticus; conditions: in vivo, read-out: Vdss
[2] = Clearance in mini-pig at 0.5 mg/kg, iv; assay type: ADME, organism-based, Sus scrofa domesticus; conditions: in vivo
[3] = system: Mus musculus; assay: Unbound plasma concentration in hsd:athymic Nude-Foxn1nu mouse xenografted with human HCC1806 cells at 150 mg/kg, po administered as single dose via gavage and measured after 1 to 6 hrs […]; assay type: ADME, organism-based; conditions: in vivo
How it was run: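 Mice bearing HCC1806 xenografts received a bolus oral dose of cortisol at 5 mg/kg to activate GR, plus a single oral gavage dose of the test agent at 150 mg/kg. An unbound plasma concentration-time profile was taken up to 6 h, with n = 3 mice per group.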

[4] = Half-life in rat at 0.5 mg/kg, iv; assay type: ADME, organism-based; conditions: in vivo
How it was run: (§1)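 Rat PK study. The iv dose of 0.5 mg/kg was given in 10% DMSO, 70% PEG 400 and 20% water. The oral dose of 5 mg/kg was given in 5% DMSO / 95% of 0.2% Tween 80 in 0.25% CMC, adjusted to pH 4 for one compound. Read-outs were CL, Vss, iv t1/2, F, Cmax and AUC.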

[5] = AUC in rat at 5 mg/kg, po; assay type: ADME, organism-based; conditions: in vivo; how it was run: as §1
[6] = molecular target: T1, Progesterone receptor (Homo sapiens, UniProt P06401); assay: Antagonist activity at human progesterone receptor expressed in CHO-K1 cells harboring firefly luciferase gene after 20 hrs by One-Glo luciferase reporter gene assay; assay type: cell-based
T1 sequence (P06401 whole entry): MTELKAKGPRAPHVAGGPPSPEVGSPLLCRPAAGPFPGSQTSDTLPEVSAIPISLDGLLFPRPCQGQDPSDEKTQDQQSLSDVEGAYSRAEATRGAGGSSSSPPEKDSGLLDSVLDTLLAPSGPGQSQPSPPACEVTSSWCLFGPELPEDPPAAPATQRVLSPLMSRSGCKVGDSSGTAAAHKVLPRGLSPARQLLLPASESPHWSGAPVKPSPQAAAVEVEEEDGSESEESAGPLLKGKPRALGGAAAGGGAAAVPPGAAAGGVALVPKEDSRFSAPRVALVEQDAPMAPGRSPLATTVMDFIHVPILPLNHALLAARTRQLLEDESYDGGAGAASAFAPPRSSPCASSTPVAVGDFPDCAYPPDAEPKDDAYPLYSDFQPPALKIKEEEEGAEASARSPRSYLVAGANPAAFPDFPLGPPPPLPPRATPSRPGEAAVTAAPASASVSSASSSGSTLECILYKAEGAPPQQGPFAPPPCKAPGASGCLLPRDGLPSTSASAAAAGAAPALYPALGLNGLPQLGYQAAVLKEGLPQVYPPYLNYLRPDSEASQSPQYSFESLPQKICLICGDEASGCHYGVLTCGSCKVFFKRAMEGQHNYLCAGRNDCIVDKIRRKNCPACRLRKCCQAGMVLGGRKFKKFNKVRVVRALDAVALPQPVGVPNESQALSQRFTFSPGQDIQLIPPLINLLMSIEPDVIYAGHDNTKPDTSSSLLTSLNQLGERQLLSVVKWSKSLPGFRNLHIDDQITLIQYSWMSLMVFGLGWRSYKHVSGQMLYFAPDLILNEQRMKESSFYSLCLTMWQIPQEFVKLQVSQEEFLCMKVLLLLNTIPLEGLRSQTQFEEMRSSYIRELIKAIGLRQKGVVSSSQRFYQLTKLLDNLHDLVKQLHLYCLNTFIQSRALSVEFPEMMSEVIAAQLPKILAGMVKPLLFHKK
How it was run: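 Cell-based luciferase reporter assays for GR, AR and PR, run in agonist and antagonist modes. Potency and Emax are averages of at least two determinations, reported with SD.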

[7] = Clearance in dog at 0.5 mg/kg, iv; assay type: ADME, organism-based, Canis lupus familiaris; conditions: in vivo
[8] = Half-life in mini-pig at 0.5 mg/kg, iv; assay type: ADME, organism-based, Sus scrofa domesticus; conditions: in vivo
[9] = molecular target: T2, Glucocorticoid receptor (Homo sapiens, UniProt P04150); assay: Displacement of fluormone tracer from full length human recombinant glucocorticoid receptor expressed in baculovirus expression system incubated for 2 hrs by competitive fluorescence polarization binding assay
T2 sequence (P04150 whole entry): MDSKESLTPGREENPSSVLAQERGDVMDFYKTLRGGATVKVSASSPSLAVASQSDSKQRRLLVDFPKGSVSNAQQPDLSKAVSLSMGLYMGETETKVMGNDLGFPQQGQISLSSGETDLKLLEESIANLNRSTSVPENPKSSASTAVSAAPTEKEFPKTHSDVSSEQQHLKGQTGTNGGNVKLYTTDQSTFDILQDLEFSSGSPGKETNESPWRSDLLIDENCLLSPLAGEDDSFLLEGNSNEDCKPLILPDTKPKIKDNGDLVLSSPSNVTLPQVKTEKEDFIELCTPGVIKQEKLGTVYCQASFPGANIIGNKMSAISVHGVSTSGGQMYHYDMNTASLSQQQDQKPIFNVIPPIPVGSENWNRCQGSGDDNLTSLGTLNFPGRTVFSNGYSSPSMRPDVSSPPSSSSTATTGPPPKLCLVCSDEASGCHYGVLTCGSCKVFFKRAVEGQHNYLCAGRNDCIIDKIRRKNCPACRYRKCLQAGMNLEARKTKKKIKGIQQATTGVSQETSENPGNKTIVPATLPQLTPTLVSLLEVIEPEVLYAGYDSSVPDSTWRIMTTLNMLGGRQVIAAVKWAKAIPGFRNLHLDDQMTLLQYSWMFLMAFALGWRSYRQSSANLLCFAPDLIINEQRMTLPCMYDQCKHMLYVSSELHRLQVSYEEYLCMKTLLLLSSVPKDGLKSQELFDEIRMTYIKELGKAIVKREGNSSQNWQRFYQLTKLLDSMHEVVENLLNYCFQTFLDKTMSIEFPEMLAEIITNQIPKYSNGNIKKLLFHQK

[10] = AUC in dog at 5 mg/kg, po; assay type: ADME, organism-based, Canis lupus familiaris; conditions: in vivo
[11] = Cmax in dog at 5 mg/kg, po; assay type: ADME, organism-based, Canis lupus familiaris; design: dose 5 mg/kg, route oral; conditions: in vivo
[12] = system: Mus musculus; assay: (§2) In vivo antagonist activity at glucocorticoid receptor in tumor of human HCC1806 cells xenografted in hsd:athymic Nude-Foxn1nu mouse assessed as reduction in cortisol-stimulated FKBP5 mRNA expression at 150 mg/kg, po administered as single dose via gavage and measured at 3 hrs post cortisol addition by qRT-PCR analysis (reference value: 2.3 to 4); assay type: functional
How it was run: (§3)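 HCC1806 TNBC xenograft tumors in mice. Cortisol 5 mg/kg given orally as a bolus to activate GR. The compound was given as a single oral gavage dose of 150 mg/kg, with vehicle controls. Tumors were collected 3 and 6 h after cortisol, and FKBP5 mRNA was measured by RT-qPCR relative to vehicle. n = 3 mice/group. One-way ANOVA with Dunnett's test versus vehicle.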

[13] = Solubility of compound in fasted state simulated gastric fluid at pH 1.2; assay type: physicochemical
[14] = molecular target: CYP3A4 (Homo sapiens, UniProt P08684); assay: Inhibition of CYP3A4 (unknown origin) at 10 uM using midazolam as substrate relative to control; assay type: ADME; conditions: probe midazolam
Sequence of CYP3A4 (P08684 whole entry): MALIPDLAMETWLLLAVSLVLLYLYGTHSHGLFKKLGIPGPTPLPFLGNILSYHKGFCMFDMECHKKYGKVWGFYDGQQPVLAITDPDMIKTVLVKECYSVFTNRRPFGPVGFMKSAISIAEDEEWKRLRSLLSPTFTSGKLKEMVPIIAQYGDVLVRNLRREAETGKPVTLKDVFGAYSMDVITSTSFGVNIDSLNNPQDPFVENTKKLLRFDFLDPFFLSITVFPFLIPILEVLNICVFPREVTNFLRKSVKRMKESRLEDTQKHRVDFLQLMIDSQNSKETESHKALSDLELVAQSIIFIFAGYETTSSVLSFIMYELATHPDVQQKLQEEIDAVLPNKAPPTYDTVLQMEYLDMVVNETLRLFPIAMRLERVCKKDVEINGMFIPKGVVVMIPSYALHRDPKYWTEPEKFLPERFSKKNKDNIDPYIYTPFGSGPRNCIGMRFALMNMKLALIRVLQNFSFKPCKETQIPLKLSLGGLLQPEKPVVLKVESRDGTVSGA

[15] = Cmax in rat at 5 mg/kg, po; assay type: ADME, organism-based; design: dose 5 mg/kg, route oral; conditions: in vivo; how it was run: as §1
[16] = system: Mus musculus; assay: as §2, with “at 6” for “at 3”; assay type: functional; how it was run: as §3

In the case of `CC#C[C@]1(O)CC[C@H]2[C@@H]3CCC4=CC(=O)CC[C@]4(C)[C@H]3[C@@H](c3ccc(N(C)C)cc3)C[C@@]21C`, the Vd [1] is reported as 1.45 L/kg, the clearance [2] is reported as 12.5 mL/min/kg and the “Cp(f)” value [3] is reported as 400 nM. For the same compound, the half-life [4] was 1.8 h, the AUC [5] was 1020 ng·h/mL and the IC50 [6] was 1140 nM. For the same compound, the clearance [7] was 10.2 mL/min/kg, the half-life [8] was 2.71 h and the IC50 [9] was 8.5 nM. For the same compound, the AUC [10] was 5930 ng·h/mL, the Cmax [11] was 1260 ng/mL and the “fold change (FC)” value [12] was 2.8. The solubility [13] was 1130 µM (≈ 504 µg/mL), the inhibition at 10 µM [14] was 34% and the Cmax [15] was 518 ng/mL. For the same compound, the “fold change (FC)” value [16] was 2.3.
